Source: ChEMBL document CHEMBL4689842, “EUbOPEN Chemogenomics Library wave 1” (2021)

System: HEK-293T
Test: Multiplex assay against HEK293T;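 for Population Tubulin-Different-Phenotype (%): share of the cells with healthy nuclei that show this phenotype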
Type: toxicity, cell-based
Conditions: human
Method in brief: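 Compound was added to live cells that had been stained at seeding with Hoechst33342, BioTracker Green Microtubule Cytoskeleton Dye, MitoTracker Red and Annexin V Alexa Fluor 680, and imaging followed on a CQ1 microscope at 37°C and 5% CO2. CellPathfinder machine-learning gating divided cells into Hoechst high-intensity objects or normal cells, normal cells into healthy, pyknosed or fragmented nuclei, and pyknosed cells into mitotic or apoptotic. Tubulin, mitochondrial-mass and membrane-permeability phenotypes are per cents of healthy-nucleus cells.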

[1] = 12 h, 1 µM, compound concentration 1 uM, replicate 1
[2] = 12 h, 1 µM, compound concentration 1 uM, replicate 2
[3] = 12 h, 10 µM, compound concentration 10 uM, replicate 1
[4] = 12 h, 10 µM, compound concentration 10 uM, replicate 2
[5] = 24 h, 1 µM, compound concentration 1 uM, replicate 1
[6] = 24 h, 1 µM, compound concentration 1 uM, replicate 2
[7] = 24 h, 10 µM, compound concentration 10 uM, replicate 1
[8] = 24 h, 10 µM, compound concentration 10 uM, replicate 2
[9] = 48 h, 1 µM, compound concentration 1 uM, replicate 1
[10] = 48 h, 1 µM, compound concentration 1 uM, replicate 2
[11] = 48 h, 10 µM, compound concentration 10 uM, replicate 1
[12] = 48 h, 10 µM, compound concentration 10 uM, replicate 2

## Cc1cc(C)c(S(=O)(=O)N(Cc2ccc(-c3cccc(S(C)(=O)=O)c3)cc2)Cc2ccc(C(F)(F)F)o2)c(C)c1
[1]
  Population Apoptotic (%): 47%
  Population Fragmented Nuclei (%): 13%
  Population Healthy Nuclei (%): 36%
  Population Hoechst High Intensity Objects (%): 10%
  Population Membrane Permeable-Phenotype (%): 3%
  Population Mitochondria Different-Phenotype (%): 81%
  Population Mitotic Cells (%): 52%
  Population Normal (%): 89%
  Population Pyknosed Nuclei (%): 49%
  Population Tubulin-Different-Phenotype (%): 59%
  Total Cell Count: 263
[2]
  Population Apoptotic (%): 13%
  Population Fragmented Nuclei (%): 6%
  Population Healthy Nuclei (%): 49%
  Population Hoechst High Intensity Objects (%): 4%
  Population Membrane Permeable-Phenotype (%): 9%
  Population Mitochondria Different-Phenotype (%): 13%
  Population Mitotic Cells (%): 86%
  Population Normal (%): 95%
  Population Pyknosed Nuclei (%): 43%
  Population Tubulin-Different-Phenotype (%): 9%
  Total Cell Count: 213
[3]
  Population Apoptotic (%): 52%
  Population Fragmented Nuclei (%): 12%
  Population Healthy Nuclei (%): 35%
  Population Hoechst High Intensity Objects (%): 14%
  Population Membrane Permeable-Phenotype (%): 10%
  Population Mitochondria Different-Phenotype (%): 89%
  Population Mitotic Cells (%): 47%
  Population Normal (%): 85%
  Population Pyknosed Nuclei (%): 51%
  Population Tubulin-Different-Phenotype (%): 90%
  Total Cell Count: 216
[4]
  Population Apoptotic (%): 6%
  Population Fragmented Nuclei (%): 9%
  Population Healthy Nuclei (%): 48%
  Population Hoechst High Intensity Objects (%): 2%
  Population Membrane Permeable-Phenotype (%): 5%
  Population Mitochondria Different-Phenotype (%): 20%
  Population Mitotic Cells (%): 93%
  Population Normal (%): 97%
  Population Pyknosed Nuclei (%): 41%
  Population Tubulin-Different-Phenotype (%): 16%
  Total Cell Count: 145
[5]
  Population Apoptotic (%): 43%
  Population Fragmented Nuclei (%): 13%
  Population Healthy Nuclei (%): 44%
  Population Hoechst High Intensity Objects (%): 9%
  Population Membrane Permeable-Phenotype (%): 2%
  Population Mitochondria Different-Phenotype (%): 66%
  Population Mitotic Cells (%): 56%
  Population Normal (%): 90%
  Population Pyknosed Nuclei (%): 42%
  Population Tubulin-Different-Phenotype (%): 49%
  Total Cell Count: 304
[6]
  Population Apoptotic (%): 9%
  Population Fragmented Nuclei (%): 6%
  Population Healthy Nuclei (%): 64%
  Population Hoechst High Intensity Objects (%): 2%
  Population Membrane Permeable-Phenotype (%): 10%
  Population Mitochondria Different-Phenotype (%): 10%
  Population Mitotic Cells (%): 90%
  Population Normal (%): 97%
  Population Pyknosed Nuclei (%): 29%
  Population Tubulin-Different-Phenotype (%): 29%
  Total Cell Count: 261
[7]
  Population Apoptotic (%): 52%
  Population Fragmented Nuclei (%): 13%
  Population Healthy Nuclei (%): 38%
  Population Hoechst High Intensity Objects (%): 15%
  Population Membrane Permeable-Phenotype (%): 9%
  Population Mitochondria Different-Phenotype (%): 74%
  Population Mitotic Cells (%): 47%
  Population Normal (%): 84%
  Population Pyknosed Nuclei (%): 48%
  Population Tubulin-Different-Phenotype (%): 89%
  Total Cell Count: 225
[8]
  Population Apoptotic (%): 11%
  Population Fragmented Nuclei (%): 7%
  Population Healthy Nuclei (%): 72%
  Population Hoechst High Intensity Objects (%): 3%
  Population Membrane Permeable-Phenotype (%): 6%
  Population Mitochondria Different-Phenotype (%): 10%
  Population Mitotic Cells (%): 88%
  Population Normal (%): 96%
  Population Pyknosed Nuclei (%): 19%
  Population Tubulin-Different-Phenotype (%): 24%
  Total Cell Count: 187
[9]
  Population Apoptotic (%): 46%
  Population Fragmented Nuclei (%): 13%
  Population Healthy Nuclei (%): 61%
  Population Hoechst High Intensity Objects (%): 8%
  Population Membrane Permeable-Phenotype (%): 4%
  Population Mitochondria Different-Phenotype (%): 38%
  Population Mitotic Cells (%): 53%
  Population Normal (%): 91%
  Population Pyknosed Nuclei (%): 25%
  Population Tubulin-Different-Phenotype (%): 39%
  Total Cell Count: 387
[10]
  Population Apoptotic (%): 9%
  Population Fragmented Nuclei (%): 6%
  Population Healthy Nuclei (%): 81%
  Population Hoechst High Intensity Objects (%): 2%
  Population Membrane Permeable-Phenotype (%): 7%
  Population Mitochondria Different-Phenotype (%): 5%
  Population Mitotic Cells (%): 90%
  Population Normal (%): 97%
  Population Pyknosed Nuclei (%): 11%
  Population Tubulin-Different-Phenotype (%): 20%
  Total Cell Count: 474
[11]
  Population Apoptotic (%): 45%
  Population Fragmented Nuclei (%): 13%
  Population Healthy Nuclei (%): 60%
  Population Hoechst High Intensity Objects (%): 6%
  Population Membrane Permeable-Phenotype (%): 7%
  Population Mitochondria Different-Phenotype (%): 57%
  Population Mitotic Cells (%): 54%
  Population Normal (%): 93%
  Population Pyknosed Nuclei (%): 25%
  Population Tubulin-Different-Phenotype (%): 80%
  Total Cell Count: 302
[12]
  Population Apoptotic (%): 16%
  Population Fragmented Nuclei (%): 8%
  Population Healthy Nuclei (%): 84%
  Population Hoechst High Intensity Objects (%): 1%
  Population Membrane Permeable-Phenotype (%): 3%
  Population Mitochondria Different-Phenotype (%): 3%
  Population Mitotic Cells (%): 84%
  Population Normal (%): 98%
  Population Pyknosed Nuclei (%): 6%
  Population Tubulin-Different-Phenotype (%): 9%
  Total Cell Count: 367

## NC(=O)c1cccc(-c2cc(Nc3ccc(OC(F)(F)F)cc3)ncn2)c1
[1]
  Population Apoptotic (%): 23%
  Population Fragmented Nuclei (%): 12%
  Population Healthy Nuclei (%): 75%
  Population Hoechst High Intensity Objects (%): 7%
  Population Membrane Permeable-Phenotype (%): 4%
  Population Mitochondria Different-Phenotype (%): 5%
  Population Mitotic Cells (%): 76%
  Population Normal (%): 92%
  Population Pyknosed Nuclei (%): 12%
  Population Tubulin-Different-Phenotype (%): 3%
  Total Cell Count: 801
[2]
  Population Apoptotic (%): 9%
  Population Fragmented Nuclei (%): 7%
  Population Healthy Nuclei (%): 88%
  Population Hoechst High Intensity Objects (%): 1%
  Population Membrane Permeable-Phenotype (%): 0%
  Population Mitochondria Different-Phenotype (%): 10%
  Population Mitotic Cells (%): 90%
  Population Normal (%): 98%
  Population Pyknosed Nuclei (%): 4%
  Population Tubulin-Different-Phenotype (%): 5%
  Total Cell Count: 1607
[3]
  Population Apoptotic (%): 18%
  Population Fragmented Nuclei (%): 15%
  Population Healthy Nuclei (%): 54%
  Population Hoechst High Intensity Objects (%): 17%
  Population Membrane Permeable-Phenotype (%): 4%
  Population Mitochondria Different-Phenotype (%): 4%
  Population Mitotic Cells (%): 81%
  Population Normal (%): 82%
  Population Pyknosed Nuclei (%): 29%
  Population Tubulin-Different-Phenotype (%): 4%
  Total Cell Count: 597
[4]
  Population Apoptotic (%): 24%
  Population Fragmented Nuclei (%): 4%
  Population Healthy Nuclei (%): 89%
  Population Hoechst High Intensity Objects (%): 2%
  Population Membrane Permeable-Phenotype (%): 0%
  Population Mitochondria Different-Phenotype (%): 14%
  Population Mitotic Cells (%): 75%
  Population Normal (%): 97%
  Population Pyknosed Nuclei (%): 6%
  Population Tubulin-Different-Phenotype (%): 6%
  Total Cell Count: 1186
[5]
  Population Apoptotic (%): 22%
  Population Fragmented Nuclei (%): 12%
  Population Healthy Nuclei (%): 81%
  Population Hoechst High Intensity Objects (%): 4%
  Population Membrane Permeable-Phenotype (%): 7%
  Population Mitochondria Different-Phenotype (%): 3%
  Population Mitotic Cells (%): 77%
  Population Normal (%): 95%
  Population Pyknosed Nuclei (%): 5%
  Population Tubulin-Different-Phenotype (%): 4%
  Total Cell Count: 1111
[6]
  Population Apoptotic (%): 3%
  Population Fragmented Nuclei (%): 23%
  Population Healthy Nuclei (%): 74%
  Population Hoechst High Intensity Objects (%): 3%
  Population Membrane Permeable-Phenotype (%): 4%
  Population Mitochondria Different-Phenotype (%): 2%
  Population Mitotic Cells (%): 96%
  Population Normal (%): 96%
  Population Pyknosed Nuclei (%): 2%
  Population Tubulin-Different-Phenotype (%): 6%
  Total Cell Count: 2709
[7]
  Population Apoptotic (%): 17%
  Population Fragmented Nuclei (%): 16%
  Population Healthy Nuclei (%): 66%
  Population Hoechst High Intensity Objects (%): 11%
  Population Membrane Permeable-Phenotype (%): 3%
  Population Mitochondria Different-Phenotype (%): 4%
  Population Mitotic Cells (%): 82%
  Population Normal (%): 88%
  Population Pyknosed Nuclei (%): 17%
  Population Tubulin-Different-Phenotype (%): 6%
  Total Cell Count: 593
[8]
  Population Apoptotic (%): 4%
  Population Fragmented Nuclei (%): 9%
  Population Healthy Nuclei (%): 85%
  Population Hoechst High Intensity Objects (%): 3%
  Population Membrane Permeable-Phenotype (%): 1%
  Population Mitochondria Different-Phenotype (%): 6%
  Population Mitotic Cells (%): 95%
  Population Normal (%): 96%
  Population Pyknosed Nuclei (%): 4%
  Population Tubulin-Different-Phenotype (%): 11%
  Total Cell Count: 1486
